According to ChEMBL document CHEMBL4665761, “Optimizing the Benefit/Risk of Acetyl-CoA Carboxylase Inhibitors through Liver Targeting” (J Med Chem, 2020):
Converted amounts (≈) assume the structure as drawn.

Assays:
[1] = molecular target: P-glycoprotein 1 (Homo sapiens); assay: Inhibition of human ABCB1 expressed in MDCK2-LE cells in presence of […]
[2] = molecular target: Broad substrate specificity ATP-binding cassette transporter ABCG2 (Homo sapiens, UniProt Q9UNQ0); assay: Inhibition of human ABCG2 expressed in MDCK2-LE cells in presence of […]; format: cell-based, MDCKII-LE
Chain of Broad substrate specificity ATP-binding cassette transporter ABCG2 (Q9UNQ0 whole entry): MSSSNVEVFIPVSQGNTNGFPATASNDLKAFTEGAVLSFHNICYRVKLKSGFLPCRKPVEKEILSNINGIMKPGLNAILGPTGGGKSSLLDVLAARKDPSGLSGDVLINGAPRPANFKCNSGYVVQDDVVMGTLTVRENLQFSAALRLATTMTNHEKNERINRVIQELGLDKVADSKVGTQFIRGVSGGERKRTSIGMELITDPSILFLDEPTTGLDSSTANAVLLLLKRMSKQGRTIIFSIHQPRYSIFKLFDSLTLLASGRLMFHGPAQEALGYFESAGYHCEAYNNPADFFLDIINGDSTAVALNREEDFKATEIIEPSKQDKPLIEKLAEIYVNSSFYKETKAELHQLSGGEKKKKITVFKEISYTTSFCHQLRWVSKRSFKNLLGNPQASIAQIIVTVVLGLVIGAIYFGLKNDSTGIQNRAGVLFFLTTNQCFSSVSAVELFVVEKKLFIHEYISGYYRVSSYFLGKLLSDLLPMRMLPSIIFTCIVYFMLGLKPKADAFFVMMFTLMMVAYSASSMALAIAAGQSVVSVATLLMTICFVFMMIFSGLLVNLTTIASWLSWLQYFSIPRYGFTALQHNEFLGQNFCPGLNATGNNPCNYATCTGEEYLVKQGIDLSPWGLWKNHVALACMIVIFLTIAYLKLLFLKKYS

[3] = molecular target: UDP-glucuronosyltransferase 1A4 (Homo sapiens, UniProt P22310); assay: Inhibition of UGT1A4 in human liver microsomes incubated for 30 mins in presence of UDPGA by LC-MS/MS analysis; format: ADME
Chain of UDP-glucuronosyltransferase 1A4 (P22310 whole entry): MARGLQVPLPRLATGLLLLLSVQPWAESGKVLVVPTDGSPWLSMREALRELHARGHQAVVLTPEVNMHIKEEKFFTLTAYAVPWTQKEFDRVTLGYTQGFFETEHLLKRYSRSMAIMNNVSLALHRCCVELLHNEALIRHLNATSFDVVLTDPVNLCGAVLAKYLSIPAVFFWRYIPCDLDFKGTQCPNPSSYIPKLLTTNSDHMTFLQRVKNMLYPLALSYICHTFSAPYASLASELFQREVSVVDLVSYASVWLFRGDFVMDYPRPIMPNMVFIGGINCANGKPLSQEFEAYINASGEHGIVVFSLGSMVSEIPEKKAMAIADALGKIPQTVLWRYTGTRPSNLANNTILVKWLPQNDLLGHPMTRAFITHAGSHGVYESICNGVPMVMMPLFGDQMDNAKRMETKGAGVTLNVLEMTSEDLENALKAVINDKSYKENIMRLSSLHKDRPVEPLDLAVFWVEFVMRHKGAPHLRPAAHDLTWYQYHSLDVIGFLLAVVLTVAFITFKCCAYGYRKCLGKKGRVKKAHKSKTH

[4] = Inhibition of DNL in Sprague-Dawley rat assessed as reduction in DNL level in lung at 300 mg/kg, po pretreated with 1 hr followed by [14C]-acetate treatment and measured after 1 hr relative to control; format: functional; settings: time 2 hrs
Method in brief: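 Sprague-Dawley rats given single oral doses of 0.03–300 mg/kg in 0.5% methyl cellulose vehicle, n = 16 per dose. Read-out is incorporation of 14C-acetate into lipids in liver, bone marrow and lung, measured at 2 h post-dose relative to vehicle. Data are mean ± SEM. EC50 is reported with a 95% confidence interval.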

Cytochrome P450 2C8 = Cytochrome P450 2C8 (Homo sapiens, UniProt P10632); assay: inhibition of CYP2C8 in human liver microsomes; format: ADME
Chain of Cytochrome P450 2C8 (P10632 whole entry): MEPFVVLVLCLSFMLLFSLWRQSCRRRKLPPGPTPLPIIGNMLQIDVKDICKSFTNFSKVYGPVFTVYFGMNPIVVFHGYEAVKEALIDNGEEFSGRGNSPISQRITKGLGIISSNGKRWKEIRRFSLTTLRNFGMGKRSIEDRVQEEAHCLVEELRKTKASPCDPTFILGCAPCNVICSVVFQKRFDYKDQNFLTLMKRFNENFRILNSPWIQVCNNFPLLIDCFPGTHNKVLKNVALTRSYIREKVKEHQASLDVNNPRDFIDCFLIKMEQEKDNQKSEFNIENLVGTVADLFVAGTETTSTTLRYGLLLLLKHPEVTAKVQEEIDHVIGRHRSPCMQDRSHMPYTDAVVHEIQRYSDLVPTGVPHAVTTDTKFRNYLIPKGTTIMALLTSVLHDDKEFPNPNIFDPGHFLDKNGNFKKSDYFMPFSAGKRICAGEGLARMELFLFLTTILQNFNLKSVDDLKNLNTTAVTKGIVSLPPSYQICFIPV

[5] = Thermodynamic solubility of the compound at pH 1.2 after 24 hrs; format: physicochemical; settings: buffer, read-out: Therm_solubility
[6] = Drug uptake in Wistar-Hannover rat liver at 10 mg/kg, po after 6 hrs by LC/MS-MS analysis; format: ADME, organism-based; settings: read-out: Drug uptake
Method in brief: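 Male Wistar-Hannover rats, n = 2 or 3, given an oral suspension in 0.5% methyl cellulose with 0.1% Tween 80; one compound was dosed as the HCl salt. Total plasma and liver concentrations were measured 6 h post-dose. Kp = liver/plasma total concentration. Kpu,u uses fu values from equilibrium dialysis.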

[7] = Unbound plasma concentration in Sprague-Dawley rat at 300 mg/kg, po; format: ADME, organism-based; settings: in vivo
Method in brief: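 Sprague-Dawley rats given a single oral dose in 0.5% methyl cellulose vehicle. Unbound plasma concentration measured at 300 mg/kg.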

OATP1B1 = molecular target: T1, OATP1B1 (Homo sapiens, UniProt Q9Y6L6); assay: Substrate activity at human OATP1B1 stably expressed in HEK293 cells assessed as ratio of total to passive cellular uptake at 1 to 3 uM incubated for 0.5 to 4 mins by LC/MS-MS analysis; format: ADME, cell-based; settings: HEK293 cells stably expressing human OATP1B1, dose 1-3 µM, time 0.5-4 min
T1 sequence (Q9Y6L6 whole entry): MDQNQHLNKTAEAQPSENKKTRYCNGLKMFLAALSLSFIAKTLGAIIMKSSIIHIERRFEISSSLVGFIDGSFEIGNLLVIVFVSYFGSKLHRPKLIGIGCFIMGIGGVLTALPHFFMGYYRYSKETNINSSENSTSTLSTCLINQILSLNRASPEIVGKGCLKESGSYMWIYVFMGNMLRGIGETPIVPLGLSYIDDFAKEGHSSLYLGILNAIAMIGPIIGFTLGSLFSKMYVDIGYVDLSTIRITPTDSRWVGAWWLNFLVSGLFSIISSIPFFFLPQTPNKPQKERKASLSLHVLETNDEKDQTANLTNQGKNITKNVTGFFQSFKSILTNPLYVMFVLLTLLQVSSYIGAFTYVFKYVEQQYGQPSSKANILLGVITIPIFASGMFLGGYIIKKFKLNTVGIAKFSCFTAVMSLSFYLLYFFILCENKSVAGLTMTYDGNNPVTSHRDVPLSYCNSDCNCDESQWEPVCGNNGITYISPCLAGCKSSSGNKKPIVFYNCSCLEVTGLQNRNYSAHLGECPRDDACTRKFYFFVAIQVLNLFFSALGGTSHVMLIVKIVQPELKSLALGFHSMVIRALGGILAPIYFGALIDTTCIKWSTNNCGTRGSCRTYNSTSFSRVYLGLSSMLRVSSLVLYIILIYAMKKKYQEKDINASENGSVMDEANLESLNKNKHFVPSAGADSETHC
Method in brief: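 Stably transfected HEK293 cells and wild-type parental cells, cultured to confluency in DMEM with 10% heat-inactivated FBS and 5 µg/mL blasticidin. Uptake at 1–3 µM in HBSS/20 mM HEPES pH 7.4, 37 °C, 0.5–4.0 min. Cells washed in ice-cold buffer, lysed in MeOH, quantified by LC-MS/MS and normalized to protein. Ratio is transfected/parental uptake; >2 denotes substrate.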

Bile salt export pump = Bile salt export pump (Homo sapiens, UniProt O95342); assay: Inhibition of human BSEP expressed in baculovirus infected Hi5 insect cells in presence of taurocholic acid by LC-MS/MS analysis
Chain of Bile salt export pump (O95342 whole entry): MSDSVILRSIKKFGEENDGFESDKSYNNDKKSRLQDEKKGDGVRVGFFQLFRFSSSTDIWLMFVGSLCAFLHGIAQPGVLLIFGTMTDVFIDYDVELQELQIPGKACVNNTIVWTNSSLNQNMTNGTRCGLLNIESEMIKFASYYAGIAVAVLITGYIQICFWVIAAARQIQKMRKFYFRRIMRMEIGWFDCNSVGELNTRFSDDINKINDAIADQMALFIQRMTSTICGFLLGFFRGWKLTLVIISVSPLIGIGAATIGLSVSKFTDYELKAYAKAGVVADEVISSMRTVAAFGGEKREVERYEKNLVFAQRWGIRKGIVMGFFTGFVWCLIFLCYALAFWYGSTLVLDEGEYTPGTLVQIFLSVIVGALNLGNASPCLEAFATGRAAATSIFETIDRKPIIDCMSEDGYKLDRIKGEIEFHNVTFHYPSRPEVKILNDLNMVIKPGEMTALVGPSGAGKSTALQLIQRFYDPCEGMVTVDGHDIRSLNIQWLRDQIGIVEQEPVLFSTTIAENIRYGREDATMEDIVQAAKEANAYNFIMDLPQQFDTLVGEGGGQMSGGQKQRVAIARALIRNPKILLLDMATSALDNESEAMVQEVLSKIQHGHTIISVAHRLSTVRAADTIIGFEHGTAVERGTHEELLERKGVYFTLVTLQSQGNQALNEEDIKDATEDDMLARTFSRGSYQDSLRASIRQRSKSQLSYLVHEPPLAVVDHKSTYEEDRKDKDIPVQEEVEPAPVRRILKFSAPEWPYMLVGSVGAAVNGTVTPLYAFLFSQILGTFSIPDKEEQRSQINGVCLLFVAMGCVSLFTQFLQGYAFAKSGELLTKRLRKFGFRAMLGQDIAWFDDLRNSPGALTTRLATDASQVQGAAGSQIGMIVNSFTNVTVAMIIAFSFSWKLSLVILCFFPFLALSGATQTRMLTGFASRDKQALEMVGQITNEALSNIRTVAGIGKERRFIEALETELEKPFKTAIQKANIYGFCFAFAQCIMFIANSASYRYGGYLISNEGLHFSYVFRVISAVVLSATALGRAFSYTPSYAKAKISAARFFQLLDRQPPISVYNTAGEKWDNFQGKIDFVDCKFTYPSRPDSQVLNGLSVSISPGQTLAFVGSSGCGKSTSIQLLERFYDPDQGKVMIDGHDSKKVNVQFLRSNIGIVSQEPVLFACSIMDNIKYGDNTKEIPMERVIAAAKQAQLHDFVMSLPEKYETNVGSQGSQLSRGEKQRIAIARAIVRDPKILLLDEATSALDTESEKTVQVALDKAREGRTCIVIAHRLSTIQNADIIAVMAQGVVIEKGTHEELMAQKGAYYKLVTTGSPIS

NTCP = NTCP (Homo sapiens, UniProt Q14973); assay: Substrate activity at human NTCP stably expressed in HEK293 cells assessed as ratio of total to passive cellular uptake at 1 uM incubated for 0.5 to 4 mins by LC/MS-MS analysis; format: cell-based; settings: HEK293 cells stably expressing human NTCP, time 0.5-4 min
Chain of NTCP (Q14973 whole entry): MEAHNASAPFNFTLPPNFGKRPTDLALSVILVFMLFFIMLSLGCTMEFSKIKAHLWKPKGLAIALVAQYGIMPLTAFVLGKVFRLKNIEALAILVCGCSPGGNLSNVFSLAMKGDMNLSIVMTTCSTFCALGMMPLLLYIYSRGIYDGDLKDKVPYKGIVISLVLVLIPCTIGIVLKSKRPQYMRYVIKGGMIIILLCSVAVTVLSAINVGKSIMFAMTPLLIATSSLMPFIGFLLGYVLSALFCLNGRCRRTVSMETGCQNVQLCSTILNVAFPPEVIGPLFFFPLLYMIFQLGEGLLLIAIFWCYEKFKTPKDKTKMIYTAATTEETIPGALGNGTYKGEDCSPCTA
Method in brief: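 HEK293 cells stably transfected with the transporter, plus wild-type cells, grown to confluence in DMEM with 10% heat-inactivated FBS and 5 µg/mL blasticidin. Washed with HBSS/20 mM HEPES, pH 7.4, then incubated with compound at 37 °C for 0.5–4.0 min. Cells washed ice-cold, lysed in MeOH for LC-MS/MS, uptake normalized to BCA protein. Ratio = transfected/wild-type uptake, averaged over time points.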

[8] = molecular target: Solute carrier organic anion transporter family member 1B1 (Homo sapiens, UniProt Q9Y6L6); assay: Inhibition of human OATP1B1 expressed in HEK293 cells n presence of rosuvastatin; format: cell-based
[9] = Half life in cynomolgus monkey plasma at 1 mg/kg, iv and measured up to 72 hrs by LC/MS-MS analysis; format: ADME, organism-based, Macaca fascicularis
Method in brief: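 Cynomolgus monkeys dosed 1 mg/kg IV as the tris salt in 2% N-methylpyrrolidone/98% sulfobutylether-β-cyclodextrin (12.5%) in 50 mM TRIS, pH 8.0, or PO as the tris salt. Plasma was analysed by LC-MS/MS, n = 2. CL = IV dose/AUC; Vss = dose/(AUC × elimination rate constant); Cmax taken from observed data.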

[10] = Thermodynamic solubility of the compound at pH 7.4 after 24 hrs; format: physicochemical; settings: buffer, read-out: Therm_solubility
Rattus norvegicus = assay: Effect on triglyceride accumulation in Sprague-Dawley rat high fat dietary model at 3 mg/kg, po assessed as reduction in triglyceride level after 42 days by XPT clinical analyzer; format: functional; parameters: scale not given: the % may be the effect or the level left; settings: time 42 day
Method in brief: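 High-fat-diet-fed Sprague-Dawley rats dosed orally for 42 days, with chow-fed and vehicle controls, n = 10 per group. Read-out is hepatic triglyceride, reported as mean ± SEM.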

[11] = Induction of CYP1A2 mRNA expression in human hepatocytes at 0.5 to 200 uM; format: ADME, cell-based, Hepatocyte; settings: dose 0.5-200 µM
Method in brief: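 Individual human hepatocyte lots treated at 0.5–200 µM. Read-out is messenger RNA levels of CYP1A2 and CYP3A4.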

[12] = molecular target: UDP-glucuronosyltransferase 1A6 (Homo sapiens, UniProt P19224); assay: Inhibition of UGT1A6 in human liver microsomes incubated for 90 mins in presence of UDPGA by LC-MS/MS analysis; format: ADME
Chain of UDP-glucuronosyltransferase 1A6 (P19224 whole entry): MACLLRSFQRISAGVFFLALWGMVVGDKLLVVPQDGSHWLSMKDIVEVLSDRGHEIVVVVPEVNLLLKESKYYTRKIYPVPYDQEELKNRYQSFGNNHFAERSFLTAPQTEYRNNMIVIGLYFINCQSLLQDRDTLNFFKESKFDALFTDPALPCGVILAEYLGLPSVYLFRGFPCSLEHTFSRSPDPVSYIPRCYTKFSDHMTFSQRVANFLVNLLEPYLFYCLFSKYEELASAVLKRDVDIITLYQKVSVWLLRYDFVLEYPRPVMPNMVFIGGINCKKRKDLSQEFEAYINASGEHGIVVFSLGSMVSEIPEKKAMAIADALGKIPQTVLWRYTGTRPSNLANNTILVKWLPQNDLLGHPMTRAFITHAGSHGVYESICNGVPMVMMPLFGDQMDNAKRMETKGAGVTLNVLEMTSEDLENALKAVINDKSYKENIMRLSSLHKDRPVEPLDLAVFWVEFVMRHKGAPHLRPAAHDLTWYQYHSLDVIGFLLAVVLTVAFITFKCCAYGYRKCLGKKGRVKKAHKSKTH

Structure (SMILES): COc1cc(C(=O)N2CCC3(CC2)CC(=O)c2c(cnn2C(C)C)C3)cc(-c2ccc(C(=O)O)cc2)n1 [CLESACOSTAT]
- IC50 [1]: 39 µM
- IC50 [2]: 68 µM
- IC50 [3]: > 20 µM
- inhibition in vivo at 300 mg/kg [4]: 29%
- IC50 (Cytochrome P450 2C8): > 50 µM
- solubility thermodynamic at 24 h [5]: 8 µM (≈ 4.02 µg/mL)
- concentration at 6 h [6]: 24600 ng/mL
- Cp(f) [7]: 119.4 nM
- uptake ratio at up to 3 µM (OATP1B1): 3.5
- IC50 (Bile salt export pump): 94 µM
- uptake ratio at 1 µM (NTCP): 3.2
- IC50 [8]: 11.7 µM
- half-life [9]: 11 h
- solubility thermodynamic at 24 h [10]: 234 µM (≈ 118 µg/mL)
- Activity (Rattus norvegicus): 30%
- Activity [11]: Not Active
- IC50 [12]: > 20 µM
